A selection: hits, their analogues and other compounds. The true share with any hit is near 1.4%.
PG9 Ab binder = binders of HIV-1 gp120 antibody PG9, primary screen, biochemical, TR-FRET; HIV-1 gp120 / PG9 antibody interaction; TR-FRET gp120-PG9 antibody binding; inhibition, % at 6.7 µM; 360,000 tested, 0.43% active; AID 624416, 2012; in the data active means inhibition above about 8.5%
NR2E3 ag-1 = inhibitors of NR2E3-RetCOR corepressor binding, primary screen, NR2E3 agonist project, biochemical, TR-FRET, GST-NR2E3, biotin-RetCOR; 320,000 tested, 0.12% active; Photoreceptor-specific nuclear receptor (Homo sapiens), Q9Y5X4; 1536-well; inhibition of corepressor binding, % at 4.78 µM;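 active means percent inhibition above the cutoff of mean plus 3 SD of all tested compounds, set per screening campaign, cut at about 20% in these data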;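 further: 0% = DMSO wells and 100% = biotin wells as full block of FRET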
Target sequence (Q9Y5X4 whole entry, looked up): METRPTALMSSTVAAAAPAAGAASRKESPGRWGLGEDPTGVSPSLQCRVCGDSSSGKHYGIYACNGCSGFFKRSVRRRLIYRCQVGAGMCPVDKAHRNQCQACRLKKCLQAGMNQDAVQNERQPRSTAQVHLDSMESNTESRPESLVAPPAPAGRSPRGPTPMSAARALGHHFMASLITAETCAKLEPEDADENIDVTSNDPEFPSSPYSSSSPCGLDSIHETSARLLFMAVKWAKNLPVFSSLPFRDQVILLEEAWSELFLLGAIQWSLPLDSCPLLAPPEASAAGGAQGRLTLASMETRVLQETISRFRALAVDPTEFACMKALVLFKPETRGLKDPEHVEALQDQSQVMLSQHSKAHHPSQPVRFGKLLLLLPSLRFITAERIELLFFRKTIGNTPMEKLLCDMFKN
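Assay system: NR2E3–RetCOR corepressor complex. Quantity: 1.35 nM GST-NR2E3. Buffer or medium: pH 7.5 Tris-based buffer. Reagent: biotinylated RetCOR corepressor at 7 nM final. Schedule: 5 h at 4 °C. Detection: TR-FRET, emission read at 617 and 671 nm. Replicates: one well per compound, singlicate testing.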
NR2E3 ag-2 = NR2E3 agonists in two-hybrid cells, primary screen, cell-based, luminescence, CHO-S, Gal4-NCOR/VP16-NR2E3. inhibition of corepressor binding, % at 3.98 µM. Photoreceptor-specific nuclear receptor (Homo sapiens), Q9Y5X4. luciferase. AID 602229, 2012. 360,000 tested, 0.35% active;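 active means inhibition above the mean of all tested compounds plus 3 SD, cut at about 70% in these data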;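 further: 0% = DMSO with NR2E3 transfected cells and 100% = cells lacking NR2E3 construct; higher means lower luciferase signal from less NR2E3 corepressor binding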
NR1D1 modulator = modulators of Rev-erb alpha DNA binding, primary screen, biochemical, FITC-DNA, fluorescence polarization, uHTS; Nuclear receptor subfamily 1 group D member 1 (Homo sapiens), P20393; activity, % at 10 µM; 370,000 tested, 0.79% active; AID 1259318, 2017; Rev-erbα–FITC-DNA binding, 90 min;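 active means activity above about 14%, limit read from the data; passing the limit was not always enough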;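 further: 0% = DMSO wells with 35 nM protein and 100% = DMSO wells with 750 nM protein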
Rev-erbA confirm = modulators of Rev-erb alpha DNA binding, confirmation, biochemical, FITC-DNA, fluorescence polarization, single point; shares compounds with NR1D1 modulator; 90 min; activation, % at 25 µM; 3,000 tested, 61% active;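 active means activation at or above a set limit, or at least 3 SD above the negative control mean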;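 further: 0% = 35 nM protein with DMSO and 100% = 750 nM protein high control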
RORg DNA counter = modulation of RORgamma DNA binding, dose response, counter-screen for Rev-erb alpha modulator project, biochemical, fluorescence polarization, FITC-DNA | shares compounds with NR1D1 modulator | purified RORgamma protein-FITC-DNA binding | IC50, µM | 910 tested, 8% active | AID 1259320, 2017;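 active means Compounds whose fitted half-maximal concentration for disrupting protein-DNA binding is below 10 micromolar; the record names Rev-erb in its text, so the target is in doubt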
* hit, by the source's call; i = inactive; . = no result given; ! = repeats disagree.

SMILES	PG9 Ab binder	NR2E3 ag-1	NR2E3 ag-2	NR1D1 modulator	Rev-erbA confirm	others
COc1ccc2c(COC(=O)c3ccc(C)c(S(=O)(=O)N4CCOCC4)c3)cc(=O)oc2c1	-0.9	.	-9.7	20.5*	25.9*
Cc1nn(-c2ccccc2)c(C)c1/C=N\NC(=O)CSc1nc2ccccc2n1Cc1ccc(Cl)cc1	.	.	.	-0.9	.
CCOC(=O)c1ccc(NC(=O)C2CC(O)CN2S(=O)(=O)c2ccc(C)cc2)cc1 (stereo unspecified)	1.3	.	2.2	20.9*	0.5
COc1cc(N=Nc2cccc(S(N)(=O)=O)c2)c2ccccc2c1N	-6.4	-1.9	21.0	34.8*	13.6
CC/C(=C(/CC)c1ccc(O)cc1)c1ccc(O)cc1	-0.8	-0.4	-9.5	30.7*!	33.6*
Brc1ccc(-c2nn3c(-c4ccccc4)nnc3s2)cc1	.	.	.	33.7*	71.1*	RORg DNA counter=2.91*
Cc1ccccc1Cn1cc(NC(=O)c2cc(-c3ccco3)on2)cn1	-3.8	0.8	1.8	0.4	.
CC1(Cc2cccc(F)c2)C(=O)Nc2ccc(OC(F)(F)F)cc21 (stereo unspecified)	-0.2	.	-57.0	16.3*	14.7*
O=C1c2cccn2CC2Cc3ccccc3N12 (stereo unspecified)	.	.	.	-0.4	.
COCC(=O)N(Cc1ccccc1)c1ccccc1C(=O)Nc1cc(OC)ccc1OC	.	.	.	3.7	.
COc1cccc(C(=O)c2cc3cc(Cl)ccc3[nH]2)c1	0.6	3.8	-106.2	19.9*	10.8
C=C(C)Cn1c(SCC(=O)N/N=C(\C)c2ccc(Br)cc2)nnc1-c1ccc(Br)cc1	.	.	.	0.1	.
Nc1c(-c2cccs2)cnc2c(-c3ccc(F)cc3)cnn12	-1.9	-0.4	-167.9	35.2*	6.4
Cn1c(SCC(=O)c2ccccc2)nnc1-c1ccncc1	0.5	-0.8	-8.5	1.0	.
O=C(c1ccccc1)N1N=C(c2ccccc2O)CC1c1ccccc1 (stereo unspecified)	3.7	-0.8	11.3	56.7*	35.9*	RORg DNA counter=6.88*
COC(=O)[C@@]12CCCCC3=C1N(CCC3)C(=O)[C@H]2CC(=O)N1CCSCC1	.	.	.	-1.1	.
O=C(Cn1cnc2ccccc2c1=O)Nc1ccc2c(c1)OCO2	0.1	4.9	-49.8	-0.2	.
Cc1nc(N2CCN(C)CC2)c2cc(-c3ccccc3)sc2n1	1.4	0.4	-4.2	-1.4	.
CC(c1nc2ccccc2[nH]1)n1c(=O)c(-c2cccs2)nc2ccccc21 (stereo unspecified)	0.1	.	.	30.4*	18.4*
COc1ccccc1-c1ccc2c(c1)C(C)(Cc1cccc(F)c1)C(=O)N2 (stereo unspecified)	-1.2	.	5.0	63.5*	88.0*	RORg DNA counter=>40
Cc1ccc(-n2c(N)c(C#N)c(-c3ccc(Cl)cc3)c(C#N)c2=O)cc1	0.1	1.9	4.4	49.3*	39.4*	RORg DNA counter=>40
Cc1nn(-c2ccccc2)c(Cl)c1/C=N/Nc1nncc(=O)[nH]1	-3.6	-0.1	4.6	25.4*	17.8
Cn1c(SCC(=O)c2ccc3c(c2)Cc2ccccc2-3)nnc1-c1ccccc1	1.9	-74.5	-42.1	62.0*	46.6*	RORg DNA counter=7.48*
Cn1cccc1C=NNC(=O)c1cc(-c2ccc(Cl)cc2)n[nH]1	.	.	.	-1.9	.
COC(=O)C1CCCCN1C(=O)c1cc(COc2cccc3cccnc23)on1 (stereo unspecified)	-2.5	-0.2	-10.7	-0.6	.
SMILES	PG9 Ab binder	NR2E3 ag-1	NR2E3 ag-2	NR1D1 modulator	Rev-erbA confirm	others
Cn1c2ccccc2n2c(=O)c(Cl)c(-c3ccccc3)c(C#N)c12	0.4	-0.9	-17.1	41.1*	33.2*	RORg DNA counter=i
C[C@H]1COc2c3ccccc3nn21	.	.	.	-1.5	.
CC1CC(C)CN(c2oc(-c3ccccc3Cl)nc2C#N)C1 (stereo unspecified)	-0.7	-2.5	-17.9	17.7*	-13.6
COC(=O)c1c(NC(=O)c2ccc(Br)s2)sc2c1CCC2	-1.6	9.3	5.6	25.5*	28.1*
COC(=O)[C@H](C(C)C)N1Cc2nnn(Cc3ccccc3)c2-c2ccccc2S1(=O)=O	.	.	.	-1.5	.
CC(C)(C)c1ccc(-c2noc(CCC(=O)NC3CC3)n2)cc1	.	.	.	0.0	.
COC(=O)c1cc(-c2ccc(C(C)=O)cc2)c(=O)n2c1CCC2	.	.	.	-1.3	.
C=CCN1C(=O)[C@@H](CC(=O)N2CCSCC2)[C@]2(C(=O)OC)CCCCC=C12	.	.	.	-8.5	.
CN1CCN(c2cc(=O)n(C3CCCCC3)c(=O)[nH]2)CC1	-1.0	-0.6	-5.5	2.7	.
COc1ccc(C2Nc3ccccc3C(=O)N2c2ccc(F)cc2)cc1CSc1ccccn1 (stereo unspecified)	-7.5	-8.3	-6.1	30.4*	15.4
COc1cc(-c2ccc3c(=O)c4ccccc4n(C)c3c2)cc(OC)c1OC	-0.3	2.7	11.0	-4.8	.
C/C(=C(/CCOC(=O)C(C)C)SS/C(CCOC(=O)C(C)C)=C(\C)N(C=O)Cc1cnc(C)nc1N)N(C=O)Cc1cnc(C)nc1N	.	.	.	2.6	.
Cc1sc2nc(SCC(=O)NCCO)n(-c3ccccc3)c(=O)c2c1C	-1.1	-0.7	-2.5	-0.3	.
O=C(Nc1ccc(N2C(=O)CC3(CCCCC3)C2=O)c(Cl)c1)c1ccccn1	.	.	.	9.0	.
CCN(CC)c1ccc2cc(C(N)=O)c(=N)oc2c1	-4.6	-2.0	-58.0	55.0*	24.0*
O=C1CCC[C@H]2Cc3nc4ccccc4cc3C[C@]23CCCN13	.	.	.	-2.2	.
COc1ccccc1-c1csc2ncnc(Sc3nnnn3C)c12	-0.3	2.4	-8.8	0.1	.
CCCNC(=O)/C(C#N)=C1\N=C(NC(=O)c2cccs2)c2ccccc21	-1.9	0.0	-31.1	30.2*	21.5*
CC(COc1ccc([N+](=O)[O-])cc1Cl)CN1CCC(C(O)(c2ccccc2)c2ccccc2)CC1 (stereo unspecified)	.	.	.	-1.0	.
O=C(Cc1cccs1)NNC(=S)NCc1ccco1	3.0	1.3	22.5	-3.2	.
CCN(CC)C(=O)CC[C@@H]1CC[C@]2(CCCN(C(=O)c3ccco3)C2)O1	.	.	.	1.1	.
CC(C)Nc1nc(-c2cccnc2)nc(-c2ccc(Cl)cc2)c1C#N	-0.1	1.6	-25.6	247.2*	54.5*	RORg DNA counter=>40
COc1ccc(C(=O)C2(C(=O)Nc3cc(C)cc(C)c3)CC(c3ccccn3)=NO2)cc1 (stereo unspecified)	.	.	.	8.2	.

Screening data deposited in PubChem BioAssay by several laboratories.
